{
  "source": "paper PMC10840089",
  "about": "(RSC Advances, 2024)",
  "key": {"[1]": {"target": "T1, α-amylase from porcine pancreas (Sus scrofa, UniProt P00690)", "T1 sequence (P00690 16-511)": "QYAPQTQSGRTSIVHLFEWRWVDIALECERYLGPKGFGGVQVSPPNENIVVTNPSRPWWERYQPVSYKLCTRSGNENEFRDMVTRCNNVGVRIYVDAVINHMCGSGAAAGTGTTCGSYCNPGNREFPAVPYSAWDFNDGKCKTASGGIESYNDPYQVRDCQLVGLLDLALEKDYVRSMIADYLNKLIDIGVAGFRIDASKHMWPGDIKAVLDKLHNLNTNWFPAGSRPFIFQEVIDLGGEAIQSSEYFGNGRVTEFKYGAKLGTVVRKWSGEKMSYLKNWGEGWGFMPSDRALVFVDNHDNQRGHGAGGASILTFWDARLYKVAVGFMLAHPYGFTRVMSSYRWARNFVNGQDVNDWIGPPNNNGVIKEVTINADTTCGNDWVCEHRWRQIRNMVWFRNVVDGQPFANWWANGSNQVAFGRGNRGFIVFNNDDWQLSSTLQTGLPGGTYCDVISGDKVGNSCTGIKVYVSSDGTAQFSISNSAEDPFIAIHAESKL", "assay": "α-amylase inhibition assay", "assay_type": "biochemical"}, "[2]": {"target": "T1, α-amylase from porcine pancreas", "assay": "α-amylase inhibition kinetics", "assay_type": "biochemical", "details": "for type (mechanism) of α-amylase inhibition: Lineweaver–Burk plot, starch 0.5 to 2.5%", "in_short": "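Porcine pancreatic enzyme (1151 U mg−1 protein) diluted in 0.2 mol L−1 phosphate buffer, pH 6, preincubated with test compound (6.25–50 μM) 5 min at 25 °C. Soluble starch (0.5–2.5%) then added, 10 min at 25 °C. Reducing sugar measured with DNS (boiling water, 15 min) at 540 nm against a glucose standard curve. Inhibition type taken from Lineweaver–Burk plots, Vmax and KM by graph fitting.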"}},
  "note": "“Also recorded” adds a separate entry of the source.",
  "data": [
    {"compound": "C=C1CC[C@@H]2C(C)(C)C(=O)CC[C@@]2(C)[C@@H]1COc1ccc2ccc(=O)oc2c1", "note": "[Compound 2, 7-(((1R,4aS,8aR)-5,5,8a-trimethyl-2-methylene-6-oxodecahydronaphthalen-1-yl)methoxy)-2H-chromen-2-one]", "values": [
      {"measurement": "IC50", "setting": "[1]", "value": "25 ± 0.99", "unit": "µM"}
    ]},
    {"compound": "C=C1CC[C@@H]2C(C)(C)C(=O)/C(=C/c3ccccc3)C[C@@]2(C)[C@@H]1COc1ccc2ccc(=O)oc2c1", "note": "[Compound 3a, 7-(((1R,4aS,8aR)-7-((E)-benzylidene)-5,5,8a-trimethyl-2-methylene-6-oxodecahydronaphthalen-1-yl)methoxy)-2H-chromen-2-one]", "values": [
      {"measurement": "IC50", "setting": "[1]", "value": "29 ± 0.65", "unit": "µM"}
    ]},
    {"compound": "C=C1CC[C@@H]2C(C)(C)C(=O)/C(=C/c3ccc4ccccc4c3)C[C@@]2(C)[C@@H]1COc1ccc2ccc(=O)oc2c1", "note": "[Compound 3b, 7-(((1R,4aS,8aR,E)-5,5,8a-trimethyl-2-methylene-7-(naphthalen-2-ylmethylene)-6-oxodecahydronaphthalen-1-yl)methoxy)-2H-chromen-2-one]", "values": [
      {"measurement": "IC50", "setting": "[1]", "value": "14.4 ± 0.3", "unit": "µM"}
    ]},
    {"compound": "C=C1CC[C@@H]2C(C)(C)C(=O)/C(=C/c3ccc(F)cc3)C[C@@]2(C)[C@@H]1COc1ccc2ccc(=O)oc2c1", "note": "[Compound 3c, 7-(((1R,4aS,8aR)-7-((E)-4-fluorobenzylidene)-5,5,8a-trimethyl-2-methylene-6-oxodecahydronaphthalen-1-yl)methoxy)-2H-chromen-2-one]", "values": [
      {"measurement": "IC50", "setting": "[1]", "value": "13.2 ± 0.73", "unit": "µM"}
    ]},
    {"compound": "C=C1CC[C@@H]2C(C)(C)C(=O)/C(=C/c3ccc(Cl)cc3)C[C@@]2(C)[C@@H]1COc1ccc2ccc(=O)oc2c1", "note": "[Compound 3d, 7-(((1R,4aS,8aR)-7-((E)-4-chlorobenzylidene)-5,5,8a-trimethyl-2-methylene-6-oxodecahydronaphthalen-1-yl)methoxy)-2H-chromen-2-one]", "values": [
      {"measurement": "IC50", "setting": "[1]", "value": "17.2 ± 0.5", "unit": "µM"}
    ]},
    {"compound": "C=C1CC[C@@H]2C(C)(C)C(=O)/C(=C/c3ccc(Br)cc3)C[C@@]2(C)[C@@H]1COc1ccc2ccc(=O)oc2c1", "note": "[Compound 3e, 7-(((1R,4aS,8aR)-7-((E)-4-bromobenzylidene)-5,5,8a-trimethyl-2-methylene-6-oxodecahydronaphthalen-1-yl)methoxy)-2H-chromen-2-one]", "values": [
      {"measurement": "IC50", "setting": "[1]", "value": "15.4 ± 0.29", "unit": "µM"}
    ]},
    {"compound": "C=C1CC[C@@H]2C(C)(C)C(=O)/C(=C/c3ccc(C)cc3)C[C@@]2(C)[C@@H]1COc1ccc2ccc(=O)oc2c1", "note": "[Compound 3f, 7-(((1R,4aS,8aR)-5,5,8a-trimethyl-7-((E)-4-methylbenzylidene)-2-methylene-6-oxodecahydronaphthalen-1-yl)methoxy)-2H-chromen-2-one]", "values": [
      {"measurement": "IC50", "setting": "[1]", "value": "22.3 ± 0.9", "unit": "µM"}
    ]},
    {"compound": "C=C1CC[C@@H]2C(C)(C)C(=O)/C(=C/c3ccc(C(C)(C)C)cc3)C[C@@]2(C)[C@@H]1COc1ccc2ccc(=O)oc2c1", "note": "[Compound 3g, 7-(((1R,4aS,8aR)-7-((E)-4-(tert-butyl)benzylidene)-5,5,8a-trimethyl-2-methylene-6-oxodecahydronaphthalen-1-yl)methoxy)-2H-chromen-2-one]", "values": [
      {"measurement": "IC50", "setting": "[1]", "value": "22.7 ± 0.86", "unit": "µM"}
    ]},
    {"compound": "C=C1CC[C@@H]2C(C)(C)C(=O)/C(=C/c3ccc(OC)cc3)C[C@@]2(C)[C@@H]1COc1ccc2ccc(=O)oc2c1", "note": "[Compound 3h, 7-(((1R,4aS,8aR)-7-((E)-4-methoxybenzylidene)-5,5,8a-trimethyl-2-methylene-6-oxodecahydronaphthalen-1-yl)methoxy)-2H-chromen-2-one]", "values": [
      {"measurement": "IC50", "setting": "[1]", "value": "13.5 ± 0.54", "unit": "µM"}
    ]},
    {"compound": "C=C1CC[C@@H]2C(C)(C)C(=O)/C(=C/c3ccccc3OC)C[C@@]2(C)[C@@H]1COc1ccc2ccc(=O)oc2c1", "note": "[Compound 3i, 7-(((1R,4aS,8aR)-7-((E)-2-methoxybenzylidene)-5,5,8a-trimethyl-2-methylene-6-oxodecahydronaphthalen-1-yl)methoxy)-2H-chromen-2-one]", "values": [
      {"measurement": "IC50", "setting": "[1]", "value": "14.5 ± 0.3", "unit": "µM"}
    ]},
    {"compound": "C=C1CC[C@@H]2C(C)(C)C(=O)/C(=C/c3ccc(OC)c(OC)c3)C[C@@]2(C)[C@@H]1COc1ccc2ccc(=O)oc2c1", "note": "[Compound 3j, 7-(((1R,4aS,8aR)-7-((E)-3,4-dimethoxybenzylidene)-5,5,8a-trimethyl-2-methylene-6-oxodecahydronaphthalen-1-yl)methoxy)-2H-chromen-2-one]", "values": [
      {"measurement": "IC50", "setting": "[1]", "value": "13 ± 0.96", "unit": "µM"},
      {"measurement": "type (mechanism) of α-amylase inhibition", "setting": "[2]", "value": "non-competitive inhibition"}
    ]},
    {"compound": "C=C1CC[C@@H]2C(C)(C)C(=O)/C(=C/c3cccc(OC(F)(F)C(F)F)c3)C[C@@]2(C)[C@@H]1COc1ccc2ccc(=O)oc2c1", "note": "[Compound 3k, 7-(((1R,4aS,8aR)-5,5,8a-trimethyl-2-methylene-6-oxo-7-((E)-3-(1,1,2,2-tetrafluoroethoxy)benzylidene)decahydronaphthalen-1-yl)methoxy)-2H-chromen-2-one]", "values": [
      {"measurement": "IC50", "setting": "[1]", "value": "7.24 ± 0.36", "unit": "µM"},
      {"measurement": "Ki", "setting": "[2]", "value": 1.02, "unit": "µM"},
      {"measurement": "type (mechanism) of α-amylase inhibition", "setting": "[2]", "value": "mixed competitive-non-competitive inhibitors"}
    ]},
    {"compound": "C=C1CC[C@@H]2C(C)(C)C(=O)/C(=C/c3ccc(N(C)C)cc3)C[C@@]2(C)[C@@H]1COc1ccc2ccc(=O)oc2c1", "note": "[Compound 3l, 7-(((1R,4aS,8aR)-7-((E)-4-(dimethylamino)benzylidene)-5,5,8a-trimethyl-2-methylene-6-oxodecahydronaphthalen-1-yl)methoxy)-2H-chromen-2-one]", "values": [
      {"measurement": "IC50", "setting": "[1]", "value": "10.8 ± 0.6", "unit": "µM"},
      {"measurement": "type (mechanism) of α-amylase inhibition", "setting": "[2]", "value": "mixed competitive-non-competitive inhibitors"}
    ]},
    {"compound": "C=C1CC[C@@H]2C(C)(C)C(=O)/C(=C/c3ccc(N4CCCC4)cc3)C[C@@]2(C)[C@@H]1COc1ccc2ccc(=O)oc2c1", "note": "[Compound 3m, 7-(((1R,4aS,8aR)-5,5,8a-trimethyl-2-methylene-6-oxo-7-((E)-4-(pyrrolidin-1-yl)benzylidene)decahydronaphthalen-1-yl)methoxy)-2H-chromen-2-one]", "values": [
      {"measurement": "IC50", "setting": "[1]", "value": "8.83 ± 0.22", "unit": "µM"},
      {"measurement": "type (mechanism) of α-amylase inhibition", "setting": "[2]", "value": "mixed non-competitive-uncompetitive inhibitor; also recorded: mixed non-competitive-uncompetitive inhibition"}
    ]}
  ]
}
